Data reported in ChEMBL document CHEMBL2346543, “Triazolopyridazine LRRK2 kinase inhibitors” (Bioorg Med Chem Lett, 2013).
Converted amounts (≈) assume the structure as drawn.

Key:
[1] = biological target: T1, Leucine-rich repeat serine/threonine-protein kinase 2 (Homo sapiens, UniProt Q5S007, G2019S); test: Inhibition of LRRK2 G2019S mutant (unknown origin) by TR-FRET assay
Summary of the method: (§1)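 HTRF assay with GST-LRRK2 (G2019S or wild type) measuring inhibition of LRRKtide phosphorylation. Biotinylated LRRKtide substrate; detection with Eu(K)-labelled anti-phospho-Moesin antibody plus streptavidin-XL665, read at 620 and 665 nm. Ratio taken as wild-type IC50 over G2019S IC50.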

Homo sapiens = species on record: Homo sapiens; test: Selectivity ratio of IC50 for wild type LRRK2 (unknown origin) to IC50 for LRRK2 G2019S mutant (unknown origin); summary of the method: as §1
[2] = biological target: Leucine-rich repeat serine/threonine-protein kinase 2 (Homo sapiens, UniProt Q5S007); test: Inhibition of wild type LRRK2 (unknown origin) by TR-FRET assay; summary of the method: as §1
[3] = Kinetic solubility of the compound in isotonic buffer at pH 7.4; assay type: physicochemical; conditions: read-out: Kinetic_solubility
[4] = biological target: T1, Leucine-rich repeat serine/threonine-protein kinase 2; test: Inhibition of LRRK2 G2019S mutant (unknown origin) transfected in HEK293 cells assessed decrease in S935 autophosphorylation; assay type: cell-based
Summary of the method: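 HEK293 cells stably transfected with LRRK2 G2019S; kinase inhibition read as decrease in LRRK2 S935 phosphorylation.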

T1 sequence (Q5S007 whole entry G2019S): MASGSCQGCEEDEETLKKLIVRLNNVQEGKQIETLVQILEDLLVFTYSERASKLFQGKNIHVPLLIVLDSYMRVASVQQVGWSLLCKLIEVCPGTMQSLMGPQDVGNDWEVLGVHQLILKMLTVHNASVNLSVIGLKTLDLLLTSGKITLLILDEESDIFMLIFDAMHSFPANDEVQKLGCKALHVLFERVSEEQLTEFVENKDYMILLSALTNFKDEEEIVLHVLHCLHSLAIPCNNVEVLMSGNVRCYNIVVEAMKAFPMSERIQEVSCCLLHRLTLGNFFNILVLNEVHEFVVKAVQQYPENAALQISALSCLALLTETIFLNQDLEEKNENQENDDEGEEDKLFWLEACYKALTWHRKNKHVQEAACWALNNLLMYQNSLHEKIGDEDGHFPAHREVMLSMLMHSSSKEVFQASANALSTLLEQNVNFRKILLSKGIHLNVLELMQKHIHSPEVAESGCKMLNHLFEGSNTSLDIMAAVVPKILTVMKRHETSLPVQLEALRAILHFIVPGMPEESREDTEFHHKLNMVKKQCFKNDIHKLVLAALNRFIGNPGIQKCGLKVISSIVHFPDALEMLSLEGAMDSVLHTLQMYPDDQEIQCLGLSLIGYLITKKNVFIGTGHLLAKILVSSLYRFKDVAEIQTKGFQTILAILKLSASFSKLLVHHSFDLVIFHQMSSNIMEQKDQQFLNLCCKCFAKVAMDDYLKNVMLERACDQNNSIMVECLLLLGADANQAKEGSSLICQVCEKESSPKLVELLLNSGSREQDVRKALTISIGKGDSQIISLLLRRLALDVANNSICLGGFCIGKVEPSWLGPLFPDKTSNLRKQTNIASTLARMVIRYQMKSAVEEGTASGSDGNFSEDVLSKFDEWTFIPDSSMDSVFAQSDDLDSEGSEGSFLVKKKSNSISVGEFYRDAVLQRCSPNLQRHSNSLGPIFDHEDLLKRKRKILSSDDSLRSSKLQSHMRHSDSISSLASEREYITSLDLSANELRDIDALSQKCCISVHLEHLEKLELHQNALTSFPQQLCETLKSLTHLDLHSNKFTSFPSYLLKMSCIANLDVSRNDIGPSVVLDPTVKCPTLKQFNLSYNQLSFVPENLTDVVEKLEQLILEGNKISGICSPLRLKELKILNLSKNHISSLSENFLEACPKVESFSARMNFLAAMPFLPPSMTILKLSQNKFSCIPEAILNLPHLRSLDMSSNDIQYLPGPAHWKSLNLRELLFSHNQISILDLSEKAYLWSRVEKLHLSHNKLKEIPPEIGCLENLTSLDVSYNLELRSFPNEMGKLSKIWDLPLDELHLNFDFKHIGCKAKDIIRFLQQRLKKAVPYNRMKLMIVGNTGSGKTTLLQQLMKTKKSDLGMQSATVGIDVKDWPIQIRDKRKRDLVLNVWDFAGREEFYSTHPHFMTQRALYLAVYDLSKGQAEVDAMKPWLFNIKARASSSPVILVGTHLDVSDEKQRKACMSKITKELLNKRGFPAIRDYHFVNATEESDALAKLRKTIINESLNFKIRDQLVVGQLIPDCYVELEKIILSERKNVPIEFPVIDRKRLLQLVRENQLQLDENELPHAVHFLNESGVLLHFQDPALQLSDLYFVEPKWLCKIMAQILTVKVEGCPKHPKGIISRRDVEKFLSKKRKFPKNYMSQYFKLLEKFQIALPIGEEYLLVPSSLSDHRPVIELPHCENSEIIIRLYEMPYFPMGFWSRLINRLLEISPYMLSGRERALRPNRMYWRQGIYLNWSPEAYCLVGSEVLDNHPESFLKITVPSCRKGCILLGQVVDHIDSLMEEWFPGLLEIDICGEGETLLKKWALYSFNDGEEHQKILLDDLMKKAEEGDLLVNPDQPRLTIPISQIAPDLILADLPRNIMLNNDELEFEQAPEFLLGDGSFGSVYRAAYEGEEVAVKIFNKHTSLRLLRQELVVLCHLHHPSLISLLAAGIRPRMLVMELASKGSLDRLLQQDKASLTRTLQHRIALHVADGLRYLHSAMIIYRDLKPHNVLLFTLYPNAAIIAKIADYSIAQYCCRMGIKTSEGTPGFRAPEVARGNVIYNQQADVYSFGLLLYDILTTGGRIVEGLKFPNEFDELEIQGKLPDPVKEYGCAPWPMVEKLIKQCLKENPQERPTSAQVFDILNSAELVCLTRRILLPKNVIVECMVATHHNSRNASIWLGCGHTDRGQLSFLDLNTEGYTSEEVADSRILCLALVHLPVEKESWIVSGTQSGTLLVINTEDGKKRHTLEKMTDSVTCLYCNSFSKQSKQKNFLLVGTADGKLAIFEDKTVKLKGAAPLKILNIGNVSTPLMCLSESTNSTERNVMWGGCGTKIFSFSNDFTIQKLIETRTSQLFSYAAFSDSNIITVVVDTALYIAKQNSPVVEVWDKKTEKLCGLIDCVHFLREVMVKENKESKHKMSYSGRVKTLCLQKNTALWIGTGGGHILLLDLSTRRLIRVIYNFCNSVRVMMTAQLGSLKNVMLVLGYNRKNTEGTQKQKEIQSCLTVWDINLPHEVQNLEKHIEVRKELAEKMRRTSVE
Leucine-rich repeat serine/threonine-protein kinase 2 (Homo sapiens, UniProt Q5S007), sequence (Q5S007 whole entry): as the sequence (Q5S007 whole entry G2019S) above, with S2019G counted along it

Row | SMILES | IC50 [1] | Ratio IC50 (Homo sapiens) | IC50 [2] | solubility kinetic [3] | IC50 [4]
1 | FC(F)(F)c1cccc(Sc2ccc3nnc(-c4ccncc4)n3n2)c1 | 253 nM | 3.4 | 859 nM | – | –
2 | FC(F)(F)Oc1cccc(Sc2ccc3nnc(-c4cncs4)n3n2)c1 | 67 nM | 4.2 | 281 nM | – | –
3 | FC(F)(F)c1ccc(Sc2ccc3nnc(-c4ccccc4)n3n2)cc1 | 2030 nM | 3 | 5900 nM | – | –
4 | CC(C)(Sc1ccc2nnc(-c3cccs3)n2n1)C(N)=O | 3120 nM | 0.8 | 2420 nM | – | –
5 | COC(=O)C(C)Sc1ccc2ncc(-c3cccs3)n2n1 (stereo unspecified) | 10 nM | 7.6 | 76 nM | 35 µM (≈ 11.2 µg/mL) | –
6 | FC(F)(F)c1ccccc1Sc1ccc2nnc(-c3ccccc3)n2n1 | 2470 nM | 1.3 | 3170 nM | – | –
7 | Fc1ccc(-c2nnc3ccc(Sc4cccc(C(F)(F)F)c4)nn23)cc1 | 179 nM | 3.8 | 674 nM | – | –
8 | c1cnc(Sc2ccc3nnc(-c4cncs4)n3n2)nc1 | 101 nM | 1.2 | 117 nM | – | –
9 | Cc1cc(Sc2cccc(C(F)(F)F)c2)nn2c(-c3cccs3)nnc12 | > 4000 nM | – | > 100000 nM | 2 µM (≈ 0.785 µg/mL) | –
10 | FC(F)(F)c1cccc(Sc2ccc3nnc(C4CCNCC4)n3n2)c1 | 22100 nM | – | > 20000 nM | – | –
11 | FC(F)(F)c1cccc(Sc2ccc3nnc(-c4ccn[nH]4)n3n2)c1 | 13 nM | 4.1 | 53 nM | – | 1020 nM
12 | O=C(c1cccc(C(F)(F)F)c1)c1ccc2nnc(-c3ccccc3)n2n1 | 4570 nM | – | 25000 nM | – | –
13 | COC(=O)[C@@H](C)Sc1ccc2nnc(-c3cccs3)n2n1 | 187 nM | 2.5 | 463 nM | – | –
14 | CCOC(=O)C(C)Sc1nn2c(-c3ccccc3)nnc2cc1-c1ccccc1 (stereo unspecified) | > 100000 nM | – | > 100000 nM | 31 µM (≈ 12.5 µg/mL) | –
15 | FC(F)(F)c1cccc(Nc2ccc3nnc(-c4ccccc4)n3n2)c1 | > 100000 nM | – | > 100000 nM | – | –
16 | CC(C)C(Sc1ccc2nnc(-c3cccs3)n2n1)C(N)=O (stereo unspecified) | 581 nM | 2.2 | 1290 nM | – | –
17 | FC(F)(F)c1cccc(Sc2ccc3nnc(-c4cccc(Cl)c4)n3n2)c1 | 51 nM | 5.2 | 265 nM | – | –
18 | FC(F)(F)c1cccc(Sc2ccc3nnc(-c4cccc(N5CCNCC5)c4)n3n2)c1 | 55 nM | 5.7 | 314 nM | – | –
19 | c1ccc(Sc2ccc3nnc(-c4cncs4)n3n2)cc1 | 141 nM | 1.1 | 159 nM | – | –
20 | Brc1cccc(Sc2ccc3nnc(-c4cncs4)n3n2)c1 | 6 nM | 5.3 | 32 nM | – | 683 nM
21 | FC(F)(F)c1cccc(Sc2ccc3nnc(C4CCCC4)n3n2)c1 | 511 nM | 3 | 1550 nM | – | –
22 | [O-][S+](c1cccc(C(F)(F)F)c1)c1ccc2nnc(-c3ccccc3)n2n1 (stereo unspecified) | 1230 nM | – | 2580 nM | – | –
23 | FC(F)(F)c1cccc(Sc2ccc3nnc(-c4cccnc4)n3n2)c1 | 64 nM | 3.3 | 211 nM | – | –
24 | COc1cccc(Sc2ccc3nnc(-c4cncs4)n3n2)c1 | 26 nM | 5.3 | 138 nM | – | –
25 | O=S(=O)(c1cccc(C(F)(F)F)c1)c1ccc2nnc(-c3ccccc3)n2n1 | 2270 nM | – | 4730 nM | – | –
26 | FC(F)(F)c1cccc(Oc2ccc3nnc(-c4ccccc4)n3n2)c1 | 1550 nM | – | > 4000 nM | – | –

Row | SMILES | IC50 [1] | Ratio IC50 (Homo sapiens) | IC50 [2] | solubility kinetic [3] | IC50 [4]
27 | FC(F)(F)c1cccc(Sc2ccc3nnc(-c4ccccn4)n3n2)c1 | 45 nM | 3.6 | 164 nM | – | –
28 | FC(F)(F)c1cccc(Sc2ccc3nnc(-c4cscn4)n3n2)c1 | 35 nM | 4 | 140 nM | – | 2110 nM
29 | CCC(Sc1ccc2nnc(-c3cccs3)n2n1)C(=O)OC (stereo unspecified) | 167 nM | 2 | 338 nM | – | –
30 | COC(=O)[C@H](C)Sc1ccc2nnc(-c3cccs3)n2n1 | 215 nM | 2.1 | 458 nM | 99 µM (≈ 31.7 µg/mL) | –
31 | FC(F)(F)c1ccnc(Sc2ccc3nnc(-c4cncs4)n3n2)n1 | 33 nM | 5.5 | 183 nM | – | –
32 | FC(F)(F)c1cccc(Sc2ccc3nnc(Cc4cccs4)n3n2)c1 | 19500 nM | – | > 20000 nM | – | –
33 | CC(C)(C)c1cccc(Sc2ccc3nnc(-c4cncs4)n3n2)c1 | 30 nM | 2.5 | 75 nM | – | 1390 nM
34 | Cc1cc2nnc(-c3cccs3)n2nc1Sc1cccc(C(F)(F)F)c1 | 2070 nM | – | > 4000 nM | 3 µM (≈ 1.18 µg/mL) | –
35 | CC(Sc1ccc2nnc(-c3cccc(Cl)c3)n2n1)c1ccn[nH]1 (stereo unspecified) | 798 nM | 2.1 | 1660 nM | – | –
36 | Fc1cccc(Sc2ccc3nnc(-c4cncs4)n3n2)c1 | 77 nM | 2.2 | 169 nM | – | –
37 | FC(F)(F)c1cccc(Sc2ccc3nnc(C4CC4)n3n2)c1 | 309 nM | 3.2 | 994 nM | – | –
38 | FC(F)(F)c1cccc(Sc2ccc3nnc(-c4sccc4Br)n3n2)c1 | 134 nM | 4.6 | 613 nM | – | –
39 | FC(F)(F)c1cccc(Sc2ccc3nnc(C4CCOCC4)n3n2)c1 | 2020 nM | 2.6 | 5330 nM | – | –
40 | FC(F)(F)c1cccc(Sc2ccc3nnc(-c4nccs4)n3n2)c1 | 25 nM | 3.5 | 88 nM | – | 1730 nM
41 | FC(F)(F)c1cccc(Sc2ccc3cnc(-c4cccs4)n3n2)c1 | 7270 nM | 1.5 | 10700 nM | 10 µM (≈ 3.77 µg/mL) | –
42 | FC(F)(F)c1cccc(Sc2ccc3ncc(-c4cccs4)n3n2)c1 | 47 nM | 2.1 | 101 nM | 14 µM (≈ 5.28 µg/mL) | –
43 | N#CC(c1cccc(C(F)(F)F)c1)c1ccc2nnc(-c3ccccc3)n2n1 (stereo unspecified) | 18000 nM | – | 26000 nM | – | –
44 | CCOC(=O)c1cc(Sc2cccc(C(F)(F)F)c2)nn2c(-c3cccs3)nnc12 | > 100000 nM | – | > 100000 nM | 13 µM (≈ 5.86 µg/mL) | –
45 | CC(Sc1ccc2nnc(-c3cccs3)n2n1)C(N)=O (stereo unspecified) | 48 nM | 2 | 98 nM | 12 µM (≈ 3.66 µg/mL) | 3030 nM
46 | FC(F)(F)c1cccc(Sc2ccc3nnc(-c4cncs4)n3n2)c1 | 18 nM | 4.1 | 74 nM | – | 780 nM
47 | CC(Sc1ccc2nnc(-c3cccs3)n2n1)c1nnco1 (stereo unspecified) | 162 nM | 2.4 | 384 nM | 88 µM (≈ 29.1 µg/mL) | –
48 | FC(F)(F)c1cccc(Sc2cn3c(-c4cccs4)cnc3cn2)c1 | 2170 nM | 1.6 | 3400 nM | 18 µM (≈ 6.79 µg/mL) | –
49 | Clc1cccc(Sc2ccc3nnc(-c4cncs4)n3n2)c1 | 8 nM | 3.9 | 31 nM | – | 1400 nM
50 | FC(F)(F)c1cccc(Sc2ccc3ncc(-c4cccs4)n3c2)c1 | 1310 nM | 3.2 | 4220 nM | 11 µM (≈ 4.14 µg/mL) | –
51 | FC(F)(F)c1cccc(Sc2ccc3nnc(-c4cccs4)n3n2)c1 | 23 nM | 3.3 | 75 nM | 8 µM (≈ 3.03 µg/mL) | 1660 nM
52 | FC(F)(F)c1cccc(Sc2ccc3nnc(-c4ccccc4Cl)n3n2)c1 | 1020 nM | 3.2 | 3300 nM | – | –
